Reference: publication PMC7578760 (iScience, 2020)

Columns and labels:
DUSP6 [1] = experiment: Western blot of DUSP6 expression in 293T / 293T^CIC cells; type: cell-based, human; conditions: parental 293T, 10 ng/mL FGF, various times; SCH772984 10 μM
Method in brief: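 Parental and CIC-knockout 293T cells grown in high-glucose DMEM with 10% FBS and penicillin-streptomycin. Cells stimulated with 10 ng/mL FGF for various times, with or without 10 uM ERK inhibitor, then lysed. DUSP6 detected by western blot.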

ERK signaling = experiment: Block of ERK signaling in MCF7 cells; type: cell-based, human
DUSP6 [2] = experiment: Western blot of DUSP6 expression in 1205Lu melanoma cells; type: cell-based; conditions: 1205Lu (BRAF^V600E), 2 μM PLX4032, 0, 6, 24 h
ERK1/2 = experiment: Western blot of activated ERK1/2 in 293T^CIC cells; type: cell-based, human; conditions: 10 μM, 4 h

Question: Which results are given for `O=C(Nc1ccc2[nH]nc(-c3ccncc3)c2c1)[C@@H]1CCN(CC(=O)N2CCN(c3ccc(-c4ncccn4)cc3)CC2)C1` [SCH772984]?
Answer: DUSP6 expression (DUSP6 [1]): drop; effectiveness to block ERK signaling (ERK signaling): not effective to block the ERK signaling in MCF7 cells

Question: `CCCS(=O)(=O)Nc1ccc(F)c(C(=O)c2c[nH]c3ncc(-c4ccc(Cl)cc4)cc23)c1F` [PLX4032] was tested. Which DUSP6 expression (DUSP6 [2]) did it give?
Answer: time-dependent decrease of DUSP6 expression

Question: How did the “levels of activated ERK1/2” value (ERK1/2) turn out when `CN1CCN(c2ccc(-c3ccncc3-c3cc(F)c(O)c(F)c3)cc2)CC1` [LJH685] was run?
Answer: did not reduce the levels of activated ERK1/2
